According to ChEMBL document CHEMBL5257020, “Discovery of a 9-mer Cationic Peptide (LTX-315) as a Potential First in Class Oncolytic Peptide” (J Med Chem, 2016):
Where a SMILES comes first, the peptide text is derived from it. [ ]: non-standard residue; d: D form. ξ: configuration not given here. Bip = N[C@@H](Cc1ccc(-c2ccccc2)cc1)C(=O)O; ξDip = NC(C(=O)O)C(c1ccccc1)c1ccccc1

Legend:
SU-DHL-1 = experiment: Cytotoxicity against human SU-DHL-1 cells assessed as inhibition of cell proliferation incubated for 4 hrs by MTS assay; type: functional, cell-based; settings: SU-DHL-1, 4 h
In short: (§1)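 Cells grown in RPMI-1640 with 2 mM L-glutamine and 10% FBS, plated, then held 24 h at 37 °C. Adherent lines washed once in FBS-free medium. Cells exposed 4 h at 37 °C, 5% CO2 in FBS-free medium to 10 concentrations (1/4 steps, 400 μM top). 1% Triton X-100 served as positive control. MTS/PMS added for 2 h, then OD 490 nm read. IC50 from semilog curves; three independent experiments, quadruplicate wells.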

Raji = experiment: Cytotoxicity against human Raji cells assessed as inhibition of cell proliferation incubated for 4 hrs by MTS assay; type: functional, cell-based; in short: as §1
[1] = Cytotoxicity against human MINO cells assessed as inhibition of cell proliferation incubated for 4 hrs by MTS assay; type: functional, cell-based; in short: as §1
NAMALVA = experiment: Cytotoxicity against human NAMALVA cells assessed as inhibition of cell proliferation incubated for 4 hrs by MTS assay; type: functional, cell-based; in short: as §1
KARPAS-299 = experiment: Cytotoxicity against human KARPAS-299 cells assessed as inhibition of cell proliferation incubated for 4 hrs by MTS assay; type: functional, cell-based; settings: KARPAS-299, 4 h; in short: as §1
CCRF-CEM = experiment: Cytotoxicity against human CCRF-CEM cells assessed as inhibition of cell proliferation incubated for 4 hrs by MTS assay; type: functional, cell-based; in short: as §1
A20 = experiment: Cytotoxicity against mouse A20 lymphoma cells assessed as inhibition of cell proliferation incubated for 4 hrs by MTT assay; type: functional, cell-based; settings: A20, 4 h
In short: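 Murine A20 cells cultured in RPMI-1640 with 2 mM L-glutamine, 1.5 g/L sodium bicarbonate, 4.5 g/L glucose, 10 mM HEPES, 1.0 mM sodium pyruvate, 0.05 mM 2-mercaptoethanol and 10% FBS, without antibiotics, at 37 °C, 5% CO2. IC50 from three or more independent measurements, given as mean ± SD.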

[2] = Cytotoxicity against mouse AT84 cells assessed as inhibition of cell proliferation incubated for 4 hrs by MTT assay; type: functional, cell-based; settings: AT84, 4 h
HL60/ADR = experiment: Cytotoxicity against human HL60/ADR cells assessed as inhibition of cell proliferation incubated for 4 hrs by MTS assay; type: functional, cell-based; in short: as §1
MCF7 = experiment: Cytotoxicity against human MCF7 cells assessed as inhibition of cell proliferation incubated for 4 hrs by MTS assay; type: functional, cell-based; settings: MCF7, 4 h; in short: as §1
IGROV-1 = experiment: Cytotoxicity against human IGROV-1 cells assessed as inhibition of cell proliferation incubated for 4 hrs by MTS assay; type: functional, cell-based; settings: IGROV-1, 4 h; in short: as §1
[3] = Cytotoxicity against human IGROV(CDDP) cells assessed as inhibition of cell proliferation incubated for 4 hrs by MTS assay; type: functional, cell-based; in short: as §1
K562 [4] = experiment: Cytotoxicity against human K562 cells assessed as inhibition of cell proliferation incubated for 4 hrs by MTS assay; type: functional, cell-based; settings: K562, 4 h; in short: as §1
K562 [5] = experiment: Cytotoxicity in imatinib resistant human K562 cells assessed as inhibition of cell proliferation incubated for 4 hrs by MTS assay; type: functional, cell-based; settings: K562, 4 h
In short: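 Oncodesign panel MTS/PMS assay. Cells in RPMI-1640 + 10% FBS. After 24 h pre-plating, adherent lines washed in FBS-free medium. Cells exposed 4 h at 37 °C in FBS-free medium to 10 concentrations, 1/4 dilutions from 400 μM top. Triton X-100 (1% final) positive control. MTS/PMS added, 2 h, OD 490 nm. IC50 from semilog curves. Three independent experiments, quadruplicate wells.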

Daudi = experiment: Cytotoxicity against human Daudi cells assessed as inhibition of cell proliferation incubated for 4 hrs by MTS assay; type: functional, cell-based; in short: as §1
Toledo = experiment: Cytotoxicity against human Toledo cells assessed as inhibition of cell proliferation incubated for 4 hrs by MTS assay; type: functional, cell-based; in short: as §1
U-937 = experiment: Cytotoxicity against human U-937 cells assessed as inhibition of cell proliferation incubated for 4 hrs by MTS assay; type: functional, cell-based; settings: U-937, 4 h; in short: as §1
SH-SY5Y = experiment: Cytotoxicity against human SH-SY5Y cells assessed as inhibition of cell proliferation incubated for 4 hrs by MTS assay; type: functional, cell-based; in short: as §1
SK-N-AS = experiment: Cytotoxicity against human SK-N-AS cells assessed as inhibition of cell proliferation incubated for 4 hrs by MTS assay; type: functional, cell-based; in short: as §1
MDA-MB-435S = experiment: Cytotoxicity against human MDA-MB-435S cells assessed as inhibition of cell proliferation incubated for 4 hrs by MTS assay; type: functional, cell-based; in short: as §1
HCT-116 = experiment: Cytotoxicity against human HCT-116 cells assessed as inhibition of cell proliferation incubated for 4 hrs by MTS assay; type: functional, cell-based; settings: HCT-116, 4 h; in short: as §1
HCT-15 = experiment: Cytotoxicity against human HCT-15 cells assessed as inhibition of cell proliferation incubated for 4 hrs by MTS assay; type: functional, cell-based; settings: HCT-15, 4 h; in short: as §1
[6] = Cytotoxicity against human HUVEC-C cells assessed as inhibition of cell proliferation incubated for 4 hrs by MTS assay; type: toxicity, cell-based; in short: as §1
A498 = experiment: Cytotoxicity against human A498 cells assessed as inhibition of cell proliferation incubated for 4 hrs by MTS assay; type: functional, cell-based; settings: A498, 4 h; in short: as §1
HepG2 = experiment: Cytotoxicity against human HepG2 cells assessed as inhibition of cell proliferation incubated for 4 hrs by MTS assay; type: functional, cell-based; settings: HepG2, 4 h; in short: as §1
A549 = experiment: Cytotoxicity against human A549 cells assessed as inhibition of cell proliferation incubated for 4 hrs by MTS assay; type: functional, cell-based; settings: A549, 4 h; in short: as §1
Calu-6 = experiment: Cytotoxicity against human Calu-6 cells assessed as inhibition of cell proliferation incubated for 4 hrs by MTS assay; type: functional, cell-based; settings: Calu-6, 4 h; in short: as §1
[7] = Cytotoxicity against human MRC5 cells assessed as inhibition of cell proliferation incubated for 4 hrs by MTS assay; type: toxicity, cell-based; in short: as §1
NCI-H460 = experiment: Cytotoxicity against human NCI-H460 cells assessed as inhibition of cell proliferation incubated for 4 hrs by MTS assay; type: functional, cell-based; settings: NCI-H460, 4 h; in short: as §1
SK-OV-3 = experiment: Cytotoxicity against human SK-OV-3 cells assessed as inhibition of cell proliferation incubated for 4 hrs by MTS assay; type: functional, cell-based; settings: SK-OV-3, 4 h; in short: as §1
BXPC-3 = experiment: Cytotoxicity against human BXPC-3 cells assessed as inhibition of cell proliferation incubated for 4 hrs by MTS assay; type: functional, cell-based; settings: BXPC-3, 4 h; in short: as §1
PC-3 = experiment: Cytotoxicity against human PC-3 cells assessed as inhibition of cell proliferation incubated for 4 hrs by MTS assay; type: functional, cell-based; settings: PC-3, 4 h; in short: as §1
A-431 = experiment: Cytotoxicity against human A-431 cells assessed as inhibition of cell proliferation incubated for 4 hrs by MTS assay; type: functional, cell-based; settings: A-431, 4 h; in short: as §1
Malme-3M = experiment: Cytotoxicity against human Malme-3M cells assessed as inhibition of cell proliferation incubated for 4 hrs by MTS assay; type: functional, cell-based; in short: as §1
SK-MEL-2 = experiment: Cytotoxicity against human SK-MEL-2 cells assessed as inhibition of cell proliferation incubated for 4 hrs by MTS assay; type: functional, cell-based; settings: SK-MEL-2, 4 h; in short: as §1
[8] = Cytotoxicity against human Hs 445 cells assessed as inhibition of cell proliferation incubated for 4 hrs by MTS assay; type: functional, cell-based; settings: Hs 445, 4 h; in short: as §1
[9] = Cytotoxicity against human U-87 MG cells assessed as inhibition of cell proliferation incubated for 4 hrs by MTS assay; type: functional, cell-based, U-87MG ATCC; in short: as §1

| SMILES | IC50 (SU-DHL-1) | IC50 (Raji) | IC50 [1] | IC50 (NAMALVA) | IC50 (KARPAS-299) | IC50 (CCRF-CEM) | IC50 (A20) | IC50 [2] | IC50 (HL60/ADR) | IC50 (MCF7) | IC50 (IGROV-1) | IC50 [3] | IC50 (K562 [4]) | IC50 (K562 [5]) | IC50 (Daudi) | IC50 (Toledo) | IC50 (U-937) | IC50 (SH-SY5Y) | IC50 (SK-N-AS) | IC50 (MDA-MB-435S) | other results |
| --- | --- | --- | --- | --- | --- | --- | --- | --- | --- | --- | --- | --- | --- | --- | --- | --- | --- | --- | --- | --- | --- |
| NCCCC[C@H](NC(=O)[C@H](Cc1c[nH]c2ccccc12)NC(=O)[C@H](Cc1c[nH]c2ccccc12)NC(=O)[C@H](CCCCN)NC(=O)[C@H](CCCCN)NC(=O)[C@H](Cc1c[nH]c2ccccc12)NC(=O)[C@H](Cc1ccc(-c2ccccc2)cc1)NC(=O)[C@H](CCCCN)NC(=O)[C@@H](N)CCCCN)C(N)=O (H-KK[Bip]WKKWWK-NH2) | 5.6 µM | 8.7 µM | 5.9 µM | 6.5 µM | 8.7 µM | 5.3 µM | 8.3 µM | 11.3 µM | 4.9 µM | 4.6 µM | 14.3 µM | 6.6 µM | 7.4 µM | 7.6 µM | 7.9 µM | 5.4 µM | 2.7 µM | 8.8 µM | 6 µM | 9.8 µM | IC50 (HCT-116): 8.6 µM; IC50 (HCT-15): 10 µM; IC50 at 4 h [6]: 33 µM; IC50 (A498): 6.4 µM; IC50 (HepG2): 8.7 µM; IC50 (A549): 7.8 µM; IC50 (Calu-6): 4.9 µM; IC50 at 4 h [7]: 27.9 µM; IC50 (NCI-H460): 8.7 µM; IC50 (SK-OV-3): 12.6 µM; IC50 (BXPC-3): 8.2 µM; IC50 (PC-3): 10.1 µM; IC50 (A-431): 7.1 µM; IC50 (Malme-3M): 7.1 µM; IC50 (SK-MEL-2): 11 µM; IC50 [8]: 2.5 µM; IC50 [9]: 16.9 µM |
| NCCCC[C@H](NC(=O)C(NC(=O)[C@H](Cc1c[nH]c2ccccc12)NC(=O)[C@H](CCCCN)NC(=O)[C@H](CCCCN)NC(=O)[C@H](Cc1c[nH]c2ccccc12)NC(=O)[C@H](Cc1c[nH]c2ccccc12)NC(=O)[C@H](CCCCN)NC(=O)[C@@H](N)CCCCN)C(c1ccccc1)c1ccccc1)C(N)=O (stereo partly specified) (H-KKWWKKW[ξDip]K-NH2) | 2.3 µM | 4.9 µM | 3.7 µM | 3.6 µM | 4.8 µM | 2.6 µM | 8.3 µM | 11 µM | 3 µM | 2.2 µM | 6.4 µM | 3.2 µM | 3 µM | 3 µM | 4 µM | 2.3 µM | 1.2 µM | 3.3 µM | 2.5 µM | 3.1 µM | IC50 (HCT-116): 3.4 µM; IC50 (HCT-15): 3.8 µM; IC50 at 4 h [6]: 16.3 µM; IC50 (A498): 2.9 µM; IC50 (HepG2): 6.7 µM; IC50 (A549): 2.8 µM; IC50 (Calu-6): 2.1 µM; IC50 at 4 h [7]: 9.2 µM; IC50 (NCI-H460): 3.4 µM; IC50 (SK-OV-3): 7.2 µM; IC50 (BXPC-3): 3.7 µM; IC50 (PC-3): 4.4 µM; IC50 (A-431): 3.2 µM; IC50 (Malme-3M): 3.3 µM; IC50 (SK-MEL-2): 5.2 µM; IC50 [8]: 1.7 µM; IC50 [9]: 6.6 µM |
| N=C(N)NCCC[C@H](NC(=O)[C@H](Cc1c[nH]c2ccccc12)NC(=O)[C@H](Cc1c[nH]c2ccccc12)NC(=O)[C@H](CCCNC(=N)N)NC(=O)[C@H](CCCNC(=N)N)NC(=O)C(NC(=O)[C@H](Cc1c[nH]c2ccccc12)NC(=O)[C@H](CCCNC(=N)N)NC(=O)[C@@H](N)CCCNC(=N)N)C(c1ccccc1)c1ccccc1)C(N)=O (stereo partly specified) (H-RRW[ξDip]RRWWR-NH2) | 5 µM | 11.3 µM | 5.2 µM | 5.3 µM | 8.2 µM | 5.6 µM | 6.7 µM | 11.3 µM | 6 µM | 5.5 µM | 11.1 µM | 5.5 µM | 7 µM | 7.7 µM | 4.7 µM | 3 µM | 2.6 µM | 5.4 µM | 6.9 µM | 8 µM | IC50 (HCT-116): 4.8 µM; IC50 (HCT-15): 7.5 µM; IC50 at 4 h [6]: 19.4 µM; IC50 (A498): 5.7 µM; IC50 (HepG2): 16.6 µM; IC50 (A549): 7.3 µM; IC50 (Calu-6): 5.8 µM; IC50 at 4 h [7]: 14.6 µM; IC50 (NCI-H460): 9.3 µM; IC50 (SK-OV-3): 7.4 µM; IC50 (BXPC-3): 6.2 µM; IC50 (PC-3): 9.8 µM; IC50 (A-431): 5.5 µM; IC50 (Malme-3M): 10.4 µM; IC50 (SK-MEL-2): 10.6 µM; IC50 [8]: 2.2 µM; IC50 [9]: 13.1 µM |
